ChEMBL document CHEMBL3044558, “Structure-activity relationship development of dihaloaryl triazole compounds as insecticides and acaricides. 1. Phenyl thiophen-2-yl triazoles” (2007)
Converted amounts (≈) assume the structure as drawn. The source made the active and inactive calls. No cut-off for these calls is given here.

Key:
Heliothis virescens [1] = assay: Insecticidal activity against Heliothis virescens (tobacco budworm) second-instar larvae infested on 400 ppm compound pre-treated cotton cotyledon disk assessed as insect mortality measured 5 days post compound treatment under green house conditions; format: functional
Trichoplusia ni [2] = assay: Insecticidal activity against Trichoplusia ni (cabbage looper) second-instar larvae infested on compound pre-treated cabbage leaf disk assessed as insect mortality measured 5 days post compound treatment under green house conditions; format: functional; conditions: for LC50: Trichoplusia ni, foliar
In short: (§1)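 Leaf disks treated, air-dried and placed singly in cups. Cotton cotyledon disks each get one second-instar tobacco budworm larva; cabbage leaf disks each get one second-instar cabbage looper larva. Cups are capped and held in a growth chamber at 25 °C, 50-55% RH, 14 h light/10 h dark for 5 days.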

Spodoptera exigua [3] = assay: Insecticidal activity against Spodoptera exigua second-instar larvae feeded on compound treated lepidopteran diet assessed as insect mortality measured 5 days post compound treatment under green house conditions; format: functional; conditions: for LC50: Spodoptera exigua, 120 h
Myzus persicae = assay: Insecticidal activity against Myzus persicae (green peach aphid) assessed as insect mortality at 50 ppm; format: functional
Aphis gossypii [4] = assay: Insecticidal activity against Aphis gossypii (cotton aphid) infested one week old Crookneck squash plants assessed as insect mortality at 50 ppm measured after 3 days post compound application under green house conditions; format: functional; conditions: 72 h
Tetranychus urticae [5] = assay: Insecticidal activity against female Tetranychus urticae (two-spotted spider mite) infested cotton leaf disks followed by 2.5 ppm compound spraying after oviposit assessed as insect mortality measured after 6 days post compound application under green house conditions; format: functional; conditions: foliar, 144 h
Heliothis virescens [6] = assay: Insecticidal activity against Heliothis virescens (tobacco budworm) second-instar larvae infested on compound pre-treated cotton cotyledon disk assessed as insect mortality measured 5 days post compound treatment under green house conditions; format: functional; conditions: for LC50: Heliothis virescens; in short: as §1
Aphis gossypii [7] = assay: Insecticidal activity against Aphis gossypii (cotton aphid) infested one week old Crookneck squash plants assessed as insect mortality at 5 ppm measured after 3 days post compound application under green house conditions; format: functional; conditions: 72 h
Bemisia tabaci [8] = test system: Bemisia tabaci
Trichoplusia ni [9] = assay: Insecticidal activity against Trichoplusia ni (cabbage looper) second-instar larvae infested on 400 ppm compound pre-treated cabbage leaf disk assessed as insect mortality measured 5 days post compound treatment under green house conditions; format: functional; conditions: at 400 ppm
Spodoptera exigua [10] = assay: Insecticidal activity against Spodoptera exigua second-instar larvae feeded on 400 ppm compound treated lepidopteran diet assessed as insect mortality measured 5 days post compound treatment under green house conditions; format: functional; conditions: at 400 ppm
Trichoplusia ni [11] = test system: Trichoplusia ni
Aphis gossypii [12] = assay: Insecticidal activity against Aphis gossypii (cotton aphid) infested one week old Crookneck squash plants assessed as insect mortality measured after 3 days post compound application under green house conditions; format: functional; conditions: for LC50: Aphis gossypii, 72 h
Tetranychus urticae [13] = assay: Insecticidal activity against female Tetranychus urticae (two-spotted spider mite) infested cotton leaf disks followed compound spraying after oviposit assessed as insect mortality measured after 6 days post compound application under green house conditions; format: functional; conditions: for LC50: Tetranychus urticae, foliar, 144 h
Bemisia tabaci [14] = assay: Insecticidal activity against Bemisia tabaci (sweet potato whitefly) second-instar larvae infested five weeks old cotton plants followed by compound 250 ppm compound spraying after insect oviposit assessed as insect mortality measured 13 days post compound treatment under green house conditions; format: functional
Spodoptera exigua [15] = assay: Insecticidal activity against Spodoptera exigua second-instar larvae feeded on 25 ppm compound treated lepidopteran diet assessed as insect mortality measured 5 days post compound treatment under green house conditions; format: functional
Trichoplusia ni [16] = assay: Insecticidal activity against Trichoplusia ni (cabbage looper) second-instar larvae infested on 25 ppm compound pre-treated cabbage leaf disk assessed as insect mortality measured 5 days post compound treatment under green house conditions; format: functional; in short: as §1
Heliothis virescens [17] = assay: Insecticidal activity against Heliothis virescens (tobacco budworm) second-instar larvae infested on 25 ppm compound pre-treated cotton cotyledon disk assessed as insect mortality measured 5 days post compound treatment under green house conditions; format: functional; in short: as §1
Aphis gossypii [18] = test system: Aphis gossypii

| SMILES | mortality (Heliothis virescens [1]) | LC50 (Trichoplusia ni [2]) | LC50 (Spodoptera exigua [3]) | LC50 (Myzus persicae) | mortality at 50 ppm (Aphis gossypii [4]) | mortality at 2.5 ppm (Tetranychus urticae [5]) | LC50 (Heliothis virescens [6]) | mortality at 5 ppm (Aphis gossypii [7]) | mortality (Bemisia tabaci [8]) | mortality (Trichoplusia ni [9]) | mortality (Spodoptera exigua [10]) | LC50 (Aphis gossypii [12]) | mortality (Bemisia tabaci [14]) | further results |
| --- | --- | --- | --- | --- | --- | --- | --- | --- | --- | --- | --- | --- | --- | --- |
| Cc1cc(-c2ccc(OC(F)(F)C(F)Br)cc2)sc1-c1nc(-c2c(F)cccc2Cl)nn1C (centres undefined) | 90% | < 1.6 µg/mL | 2.17 µg/mL (≈ 3.87 µM) | 62 µg/mL (≈ 111 µM) | 90% | 90% | 3.93 µg/mL (≈ 7.01 µM) | 89% | inactive | <50% | 70% |  |  |  |
| Cc1cc(-c2cccc(OC(F)(F)C(F)Cl)c2)sc1-c1nc(-c2c(F)cccc2Cl)nn1C (centres undefined) | 90% | < 1.6 µg/mL | 23.1 µg/mL (≈ 44.7 µM) | 75 µg/mL (≈ 145 µM) | 90% | 90% | 4.38 µg/mL (≈ 8.48 µM) | 91% | inactive |  | 60% |  |  | mortality (Trichoplusia ni [11]): inactive; LC90 (Heliothis virescens [6]): 151 ppm |
| Cc1c(Br)csc1-c1nc(-c2c(F)cccc2Cl)nn1C |  |  |  | 0.8 µg/mL (≈ 2.07 µM) |  |  |  |  |  |  |  | 0.7 µg/mL (≈ 1.81 µM) |  | LC50 (Tetranychus urticae [13]): 0.29 µg/mL (≈ 0.75 µM) |
| Cc1c(-c2ccc(OC(F)(F)C(F)Cl)cc2)csc1-c1nc(-c2c(F)cccc2Cl)nn1C (centres undefined) | 90% | < 1.56 µg/mL | 1.56 µg/mL (≈ 3.02 µM) | < 5 µg/mL | 80% | 90% | 4.38 µg/mL (≈ 8.48 µM) |  |  | 70% | 80% | < 5 µg/mL | 90% |  |
| Cn1nc(-c2c(F)cccc2Cl)nc1-c1sc(-c2ccc(OC(F)(F)C(F)Br)cc2)cc1Cl (centres undefined) | 90% | < 1.6 µg/mL | < 1.6 µg/mL | 70 µg/mL (≈ 120 µM) | 90% | 90% | 53.7 µg/mL (≈ 92.4 µM) | 54% | inactive | 70% | 50% |  |  |  |
| Cc1cc(-c2ccc(F)c(F)c2)sc1-c1nc(-c2c(F)cccc2Cl)nn1C | 90% |  |  | 88 µg/mL (≈ 210 µM) | < 50% | 60% |  |  |  | 90% | 90% | 4.41 µg/mL (≈ 10.5 µM) | 90% | LC90 (Aphis gossypii [12]): 22.3 ppm; mortality (Spodoptera exigua [15]): 0%; mortality (Trichoplusia ni [16]): 40%; mortality (Heliothis virescens [17]): 20% |
| CC1(C)C(C=C(Cl)Cl)C1C(=O)OC(C#N)c1cccc(Oc2ccccc2)c1 (stereo not drawn) [ALPHA-CYPERMETHRIN] |  | 0.6 µg/mL (≈ 1.44 µM) | 1.6 µg/mL (≈ 3.84 µM) |  |  |  | 1.3 µg/mL (≈ 3.12 µM) |  |  |  |  |  |  |  |
| Cn1nc(-c2c(F)cccc2Cl)nc1-c1sc(-c2ccc(OC(F)(F)F)cc2)cc1Cl | 90% | 4.02 µg/mL (≈ 8.23 µM) | < 1.6 µg/mL | 65 µg/mL (≈ 133 µM) | 90% | 90% | 62 µg/mL (≈ 127 µM) | 80% | inactive | 90% | 70% |  |  | LC90 (Trichoplusia ni [2]): 69.2 ppm |
| Cc1cc(-c2ccc(F)c(Cl)c2)sc1-c1nc(-c2c(F)cccc2Cl)nn1C | 90% |  |  | 55 µg/mL (≈ 126 µM) |  | 60% |  |  | inactive | 90% | 80% | 9.28 µg/mL (≈ 21.3 µM) |  | mortality (Spodoptera exigua [15]): 0%; mortality (Trichoplusia ni [16]): 60%; mortality (Heliothis virescens [17]): 0%; mortality (Aphis gossypii [18]): inactive |
| Cc1cc(-c2ccc(Cl)cc2F)sc1-c1nc(-c2c(F)cccc2Cl)nn1C | 90% |  |  | 91 µg/mL (≈ 209 µM) | < 50% | 90% |  |  | inactive | 90% | 70% | 4.93 µg/mL (≈ 11.3 µM) |  | mortality (Spodoptera exigua [15]): 0%; mortality (Trichoplusia ni [16]): 40%; mortality (Heliothis virescens [17]): 20% |
| Cc1c(-c2ccc(OC(F)(F)F)cc2)csc1-c1nc(-c2c(F)cccc2Cl)nn1C | 90% | 15.8 µg/mL (≈ 33.8 µM) | 21.9 µg/mL (≈ 46.8 µM) | 23.3 µg/mL (≈ 49.8 µM) | 90% | 90% | > 400 µg/mL |  |  | 90% | 90% | 0.07 µg/mL (≈ 0.15 µM) | 90% | LC90 (Aphis gossypii [12]): 22.2 ppm |
| Cn1nc(-c2c(F)cccc2Cl)nc1-c1ccc(-c2ccc(OC(F)(F)F)cc2)s1 | 90% | 20.6 µg/mL (≈ 45.4 µM) | 49.9 µg/mL (≈ 110 µM) | 9.6 µg/mL (≈ 21.2 µM) | 90% | 90% | 122 µg/mL (≈ 269 µM) | 47% |  |  | 70% |  | <50% | mortality (Trichoplusia ni [11]): inactive; LC90 (Trichoplusia ni [2]): 27.7 ppm; LC90 (Spodoptera exigua [3]): 59.9 ppm |
| Cc1cc(-c2ccc(Cl)c(F)c2)sc1-c1nc(-c2c(F)cccc2Cl)nn1C | 90% | 30.2 µg/mL (≈ 69.2 µM) | 65 µg/mL (≈ 149 µM) | 89 µg/mL (≈ 204 µM) | 80% | 90% | 19.4 µg/mL (≈ 44.5 µM) |  | inactive | 90% | 90% | 0.923 µg/mL (≈ 2.12 µM) |  | LC90 (Trichoplusia ni [2]): 40.3 ppm; LC90 (Spodoptera exigua [3]): 323 ppm; LC90 (Aphis gossypii [12]): 933 ppm |
| Cc1cc(-c2ccc(OC(F)(F)C(F)Cl)cc2)sc1-c1nc(-c2c(F)cccc2Cl)nn1C (centres undefined) | 90% | < 1.6 µg/mL | < 1.79 µg/mL | < 3.1 µg/mL | 90% | 90% | < 1.6 µg/mL |  |  | 90% | 60% | < 0.5 µg/mL | <50% | LC90 (Tetranychus urticae [13]): 2.07 ppm; LC50 (Tetranychus urticae [13]): < 0.1 µg/mL |
| Cc1cc(-c2ccc(OC(F)(F)F)cc2)sc1-c1nc(-c2c(F)cccc2Cl)nn1C | 80% | < 1.6 µg/mL | < 1.6 µg/mL | 13.7 µg/mL (≈ 29.3 µM) | 60% | 90% | 225 µg/mL (≈ 481 µM) |  | inactive | 90% | 90% | 0.5 µg/mL (≈ 1.07 µM) |  | LC90 (Aphis gossypii [12]): 12.8 ppm; LC90 (Tetranychus urticae [13]): 0.151 ppm; LC50 (Tetranychus urticae [13]): < 0.04 µg/mL |
| Cn1nc(-c2c(F)cccc2Cl)nc1-c1sc(-c2ccc(OC(F)(F)C(F)Cl)cc2)cc1Cl (centres undefined) | 90% | < 1.6 µg/mL | < 1.6 µg/mL | 78 µg/mL (≈ 145 µM) | 90% | 90% | < 1.6 µg/mL | 72% | inactive |  | 60% |  |  | mortality (Trichoplusia ni [11]): inactive |
